Data published in ChEMBL document CHEMBL2202980, “Anti-viral activity of (-)- and (+)-usnic acids and their derivatives against influenza virus A(H1N1)2009” (Bioorg Med Chem Lett, 2012).

Legend:
[1] = Selectivity index, ratio of CTD50 for MDCK cells to ED50 for influenza virus A/California/07/09 (H1N1) pdm09; type: toxicity, cell-based; settings: dog, read-out: Selectivity Index
[2] = Cytotoxicity against MDCK cells after 48 hrs by MTT assay; type: cell-based, Canis lupus familiaris; settings: dog, read-out: CTD50
In short: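 MDCK monolayers were grown in MEM with 5% fetal calf serum and washed with serum-free MEM. They were exposed to serial twofold dilutions from 5 mg/ml DMSO stocks for 48 h at 37 °C. CTD50 was derived from this.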

Influenza A virus = assay: Antiviral activity against Influenza virus A/California/07/09 (H1N1) pdm09 infected in MDCK cells after 48 hrs followed by incubated in chicken erythrocytes for 1 hr by hemagglutinination based end-point dilution method; type: functional, Influenza A virus (A/California/07/2009(H1N1)); settings: read-out: ED50 (the source's name)
In short: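 MDCK cells were pretreated for 1 h at 37 °C with serial twofold compound dilutions in MEM containing 2 mM arginine, 2 mM glutamine and trypsin. They were then infected and cultured at 36 °C for 48 h. Supernatant was mixed with 1% chicken erythrocytes for 1 h at room temperature. Titer was read as the end-point dilution giving hemagglutination in 50% of wells. ED50 is the concentration halving virus production versus untreated control.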

RAW264.7 [3] = assay: Antiinflammatory activity in mouse RAW264.7 cells assessed as inhibition of LPS-induced iNOS protein synthesis; type: functional, cell-based
RAW264.7 [4] = assay: Antiinflammatory activity in mouse RAW264.7 cells assessed as inhibition of LPS-induced TNFalpha level; type: functional, cell-based
[5] = Selectivity index, ratio of cytotoxicity against human CEM cells to Antiviral activity against HIV1 RF; type: toxicity, cell-based, CCRF-CEM; settings: read-out: Selectivity Index

| Compound | selectivity ratio [1] | CC50 at 48 h [2] [µM] | EC50 (Influenza A virus; Influenza A virus, pdm09, MDCK) [µM] | EC50 (Influenza A virus) [µM] | IC50 (RAW264.7 [3]) [µM] | IC50 (RAW264.7 [4]) [µM] | selectivity ratio [5] |
| --- | --- | --- | --- | --- | --- | --- | --- |
| CC(=O)c1c(O)c(C)c(O)c2c1OC1=CC(=O)/C(=C(/C)Nc3ccc(Br)cc3)C(=O)[C@@]12C | 9.6 | 193 | 20.2 |  |  |  |  |
| CC(=O)c1c(O)c(C)c(O)c2c1OC1=CC(=O)/C(=C(/C)Nc3ccc(F)cc3)C(=O)[C@]12C | 3.9 | 350 | 90.4 |  |  |  |  |
| CC(=O)c1c(O)c(C)c(O)c2c1OC1=Cc3c(c(C)nn3-c3ccccc3)C(=O)[C@@]12C | 12.4 | 769 | 62.2 |  |  |  |  |
| CC(=O)C1=C(O)C=C2Oc3c(C(C)=O)c(O)c(C)c(O)c3[C@]2(C)C1=O [(-)-USNIC ACID] | 14.4 | 209 | 14.5 |  |  |  |  |
| CC(=O)c1c(O)c(C)c(O)c2c1OC1=CC(=O)/C(=C(/C)Nc3cccc(Br)c3)C(=O)[C@@]12C | 3.2 | 33.6 | 10.4 |  |  |  |  |
| CC(=O)c1c(O)c(C)c(O)c2c1OC1=CC(=O)/C(=C(/C)Nc3ccc(F)cc3)C(=O)[C@@]12C | 8.8 | 208 | 23.6 |  |  |  |  |
| CC(=O)c1c(O)c(C)c(O)c2c1OC1=CC(=O)/C(=C(/C)NCC(F)(F)C(F)F)C(=O)[C@]12C | 10.2 | 397 | 38.9 |  |  |  |  |
| CC(=O)c1c(O)c(C)c(O)c2c1OC1=CC(=O)/C(=C(/C)Nc3cccc(Br)c3)C(=O)[C@]12C | 10 | 97.8 | 9.8 |  |  |  |  |
| CC(=O)c1c(O)c(C)c(O)c2c1OC1=CC(=O)/C(=C(/C)NCC(=O)O)C(=O)[C@]12C | 18.4 | 197 |  | 10.7 |  |  |  |
| NC(=O)c1ncn([C@@H]2O[C@H](CO)[C@@H](O)[C@H]2O)n1 [RIBAVIRIN] | > 81 | > 2000 | 24.6 |  |  |  |  |
| CC(=O)c1c(O)c(C)c(O)c2c1OC1=CC(=O)/C(=C(/C)NCCC(=O)O)C(=O)[C@@]12C | 23.5 | 162 | 6.9 |  |  |  |  |
| CC(=O)c1c(O)c(C)c(O)c2c1OC1=CC(=O)/C(=C(/C)NCC(F)(F)C(F)F)C(=O)[C@@]12C | 19.4 | 31.1 | 1.6 |  |  |  |  |
| CC(N)C12CC3CC(CC(C3)C1)C2 (configuration not stated) [RIMANTADINE] | 5 | 284 | 56.9 |  |  |  |  |
| CC[N+](C)(CC)CCN/C(C)=C1\C(=O)C=C2Oc3c(C(C)=O)c(O)c(C)c(O)c3[C@@]2(C)C1=O | 21.9 | 121 | 5.5 |  |  |  |  |
| CC(=O)c1c(O)c(C)c(O)c2c1OC1=Cc3c(c(C)nn3-c3ccccc3)[C@@H](O)[C@]12C | 6.8 | 71.8 | 10.5 |  |  |  |  |
| CC[N+](C)(CC)CCN/C(C)=C1\C(=O)C=C2Oc3c(C(C)=O)c(O)c(C)c(O)c3[C@]2(C)C1=O | 2.7 | 34.2 | 12.5 |  |  |  |  |
| CC(=O)c1c(O)c(C)c(O)c2c1OC1=CC(=O)/C(=C(/C)Nc3cccc(F)c3)C(=O)[C@@]12C | 4.8 | 61.3 | 12.7 |  |  |  |  |
| CC(=O)C1=C(O)C=C2O[C@]34O[C@@]3(C(C)=O)C(=O)C(C)=C(O)[C@]4(O)[C@@]2(C)C1=O | 37.3 | 190 | 5.1 |  |  |  |  |
| CC(=O)c1c(O)c(C)c(O)c2c1OC1=Cc3c(c(C)nn3-c3ccccc3)C(=O)[C@]12C | 9 | 522 | 57.8 |  |  |  |  |
| CC(=O)c1c(O)c(C)c(O)c2c1OC1=CC(=O)/C(=C(/C)Nc3ccc(Cl)cc3)C(=O)[C@@]12C | 6.9 | 172 | 25.1 |  |  |  |  |
| CC(=O)C1=C(O)C=C2Oc3c(C(C)=O)c(O)c(C)c(O)c3[C@@]2(C)C1=O [(+)-USNIC ACID] | 5.9 | 305 |  | 51.7 | 4.7 | 12.8 | 3 |
| CC(=O)c1c(O)c(C)c(O)c2c1OC1=CC(=O)/C(=C(/C)Nc3ccc(Br)cc3)C(=O)[C@]12C | 5.1 | 154 | 30.4 |  |  |  |  |
| CC(=O)C1=C(O)C=C2O[C@]34O[C@@]3(C(C)=O)C(=O)C(C)=C(O)[C@]4(O)[C@]2(C)C1=O | 8 | 221 | 27.7 |  |  |  |  |
| CC(=O)c1c(O)c(C)c(O)c2c1OC1=Cc3c(c(C)nn3-c3ccccc3)[C@@H](O)[C@@]12C | 13.2 | 78.9 | 6 |  |  |  |  |
| CC(=O)c1c(O)c(C)c(O)c2c1OC1=CC(=O)/C(=C(/C)Nc3cccc(F)c3)C(=O)[C@]12C | 8.8 | 35.3 | 4 |  |  |  |  |
| CC(=O)c1c(O)c(C)c(O)c2c1OC1=CC(=O)/C(=C(/C)NCCC(=O)O)C(=O)[C@]12C | 1 | 400 | 400 |  |  |  |  |
| CC(=O)c1c(O)c(C)c(O)c2c1OC1=CC(=O)/C(=C(/C)Nc3ccc(Cl)cc3)C(=O)[C@]12C | 11.7 | 153 | 13.1 |  |  |  |  |
| CC(=O)c1c(O)c(C)c(O)c2c1OC1=CC(=O)/C(=C(/C)NCC(=O)O)C(=O)[C@@]12C | 6 | 67.3 |  | 11.2 |  |  |  |
